Assay results from publication PMC3367204 (Nucleic Acids Research, 2012).
Values after ≈ are worked out from the molar mass of the structure shown. Like-named read-outs stand apart in the source and are kept apart here.

Experiments:
E. coli mutant U2609C = assay: Sensitivity to telithromycin of E. coli cells; type: cell-based; conditions: Escherichia coli, MUTANTU2609C, read-out: IC50 (growth inhibition)
In short: (§1)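 Preculture at OD560 0.700 is diluted into LB and grown at 37°C with or without test compound, until the untreated culture reaches OD560 0.700. IC50 is the concentration that lowers OD to halfway between 0.700 and the bottom plateau of the dose curve. Means of three independent experiments.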

[1] = target: T1, complex C prepared from E. coli ribosomes (PTase activity) (Escherichia coli, UniProt P60723+P61175); assay: Puromycin reaction; type: biochemical; conditions: 2 μΜ telithromycin, 200 μΜ puromycin, buffer A, 25°C
In short: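 Complex C from E. coli ribosomes reacts with 200 µM puromycin at 25°C in buffer A (100 mM Tris/HCl pH 7.2, 4.5 mM Mg acetate, 150 mM NH4Cl), alone or with 2 µM test compound or 2 µM tylosin. AcPhe-puromycin formation is followed over time. Means of three independent experiments.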

[2] = test system: E. coli mutant L22: Δ82–84; assay: Sensitivity to telithromycin of E. coli cells; type: cell-based; conditions: Escherichia coli, read-out: IC50 (growth inhibition)
In short: as §1

[3] = test system: E. coli mutant L4: Lys63Glu; assay: Sensitivity to telithromycin of E. coli cells; type: cell-based; conditions: Escherichia coli, read-out: IC50 (growth inhibition)
In short: as §1

wild-type E. coli cells = assay: Sensitivity to telithromycin of E. coli cells; type: cell-based; conditions: Escherichia coli, read-out: IC50 (growth inhibition)
In short: as §1

[4] = target: complex C (poly(U)-programmed E. coli ribosomes), wild-type (Escherichia coli, UniProt P60723+P61175); type: binding; conditions: for Kd: Wild-type; for Kd / koff: 4.5 mM Mg^2+, 150 mM NH4^+; for koff: read-out: koff,T, Wild-type
[5] = target: complex C containing ribosomes mutated in ribosomal protein L22: Δ82–84 (Escherichia coli, UniProt P60723+P61175, DEL82-84); assay: Kinetics of telithromycin binding to complex C by competition with tylosin; conditions: for Kd: L22: Δ82–84, 4.5 mM Mg^2+, 150 mM NH4^+
E. coli mutant U754A = assay: Sensitivity to telithromycin of E. coli cells; type: cell-based; conditions: Escherichia coli, MUTANTU754A, read-out: IC50 (growth inhibition)
In short: as §1

[6] = test system: complex C containing ribosomes with mutated 23S rRNA U2609C; assay: Kinetics of telithromycin binding to complex C by competition with tylosin; parameters: species or system Escherichia coli
[7] = target: complex C containing ribosomes mutated in ribosomal protein L4: Lys63Glu (Escherichia coli, UniProt P60723+P61175, K63E); assay: as above; conditions: for Kd: L4: Lys63Glu, 4.5 mM Mg^2+, 150 mM NH4^+
[8] = target: complex C containing ribosomes with mutated 23S rRNA U754A (Escherichia coli, UniProt P60723+P61175); assay: as above; conditions: for Kd: U754A, 4.5 mM Mg^2+, 150 mM NH4^+
[9] = test system: 23S rRNA of complex C prepared from E. coli ribosomes; assay: Footprinting; type: binding, Escherichia coli
In short: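 Complex C (10 pmol; 100 nM) is incubated at 25°C in buffer B (50 mM HEPES/KOH pH 7.2, 4.5 mM Mg acetate, 150 mM NH4Cl, 5 mM DTT), optionally with 100 µM spermine. […] Probing uses DMS, kethoxal or CMCT, with 23S rRNA read by primer extension on 6% polyacrylamide/7 M urea gels. Band intensity is normalized to the no-compound control; means of three runs.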

[10] = target: T1, complex C prepared from E. coli ribosomes (PTase activity); conditions: 4.5 mM Mg^2+ and 150 mM NH4^+; cited from earlier work
[11] = C*T (final site), 4.5 mM Mg^2+ 150 mM NH4^+
[12] = C*T (final site), 4.5 mM Mg^2+ 150 mM NH4^+ 100 μΜ spermine
[13] = CT (initial site, 5 s), 4.5 mM Mg^2+ 150 mM NH4^+
[14] = CT (initial site, 5 s), 4.5 mM Mg^2+ 150 mM NH4^+ 100 μΜ spermine

CC[C@H]1OC(=O)[C@H](C)C(=O)[C@H](C)[C@@H](O[C@@H]2O[C@H](C)C[C@H](N(C)C)[C@H]2O)[C@](C)(OC)C[C@@H](C)C(=O)[C@H](C)[C@H]2N(CCCCn3cnc(-c4cccnc4)c3)C(=O)O[C@]12C [telithromycin]
IC50 (E. coli mutant U2609C): 41.6 ± 4.3 µg/mL (≈ 51.2 µM)
Inhibition of AcPhe-puromycin synthesis [1]: fails to inhibit
IC50 [2]: 50 ± 6.5 µg/mL (≈ 61.6 µM)
IC50 [3]: 12 ± 2.1 µg/mL (≈ 14.8 µM)
IC50 (wild-type E. coli cells): 4 ± 0.8 µg/mL (≈ 4.93 µM)
Reversal of inactivation of complex C by tylosin ([4]; 4 μΜ tylosin, telithromycin >10 μΜ): entirely reversed
Decrease of kon,T value by polyamines ([4]; 100 μΜ spermine or 50 μΜ spermine and 2 mM spermidine vs no polyamines): 83%
Kd ([4]; K*T, 50 μΜ spermine, 2 mM spermidine): 0.0757 ± 0.0088 µM
Kd ([4]; K*T, 100 μΜ spermine): 0.0914 ± 0.0112 µM
Kd ([4]; KT, 50 μΜ spermine, 2 mM spermidine): 1.714 ± 0.013 µM
Kd ([4]; KT, 100 μΜ spermine): 2.5 ± 0.185 µM
Kd ([4]; KT, initial low-affinity site): 0.5 ± 0.044 µM
koff.T lower than the rate constant for drop off (Lovmar et al.) ([4]; compared with drop off rate constant of ref 3): 10 times
Increase of KT* value by polyamines ([4]; polyamine buffer vs no polyamines): 10 fold
Decrease in the affinity of telithromycin for the initial site by spermine ([4]; presence of spermine): 5 fold
koff [4]: 0.000137 s⁻¹
koff ([4]; 100 μΜ spermine): 4.83e-05 s⁻¹
Kd ([5]; K*T): 0.21 ± 0.0309 µM
Kd ([5]; KT): 0.53 ± 0.042 µM
Enhancement in dissociation rate constant koff,T by mutation ([5]; L22: Δ82–84 vs wild-type): about 4 fold
Increase in overall dissociation constant K*T by mutation ([5]; L22: Δ82–84 vs wild-type): 25 fold
Reduction in association rate constant kon,T by mutation ([5]; L22: Δ82–84 vs wild-type): 10 fold
koff ([5]; read-out: koff,T): 0.0005 s⁻¹
IC50 (E. coli mutant U754A): 14.8 ± 2.5 µg/mL (≈ 18.2 µM)
Enhancement of overall constant Κ*T by mutation ([6]; U2609C vs wild-type): 20 fold
koff,T ([6]; U2609C, 4.5 mM Mg^2+, 150 mM NH4^+): 0.0395 ± 0.0031 min^_1
Kd ([6]; read-out: K*T, U2609C, 4.5 mM Mg^2+, 150 mM NH4^+): 0.148 ± 0.0189 µM
Kd ([6]; read-out: KT, U2609C, 4.5 mM Mg^2+, 150 mM NH4^+): 0.536 ± 0.043 µM
Kd ([7]; K*T): 0.012 ± 0.00267 µM
Kd ([7]; KT): 0.47 ± 0.048 µM
koff ([7]; read-out: koff,T): 0.000127 s⁻¹
Kd ([8]; K*T): 0.0226 ± 0.00322 µM
Kd ([8]; KT): 0.604 ± 0.045 µM
Effect of mutation on koff,T constant ([8]; U754A vs wild-type): doubling
Relative reactivity of 23S rRNA residue A752 (ratio to complex C) [9, 11]: 0.30 ± 0.02 ^*^, **
Relative reactivity of 23S rRNA residue A789 (ratio to complex C) [9, 11]: 0.89 ± 0.08
Relative reactivity of 23S rRNA residue A2058 (ratio to complex C) [9, 11]: 0.25 ± 0.03 ^*
Relative reactivity of 23S rRNA residue A2059 (ratio to complex C) [9, 11]: 0.42 ± 0.03 ^*
Relative reactivity of 23S rRNA residue A2062 (ratio to complex C) [9, 11]: 1.28 ± 0.15 ^*
Relative reactivity of 23S rRNA residue C2611 (ratio to complex C) [9, 11]: 0.60 ± 0.08 ^*
Relative reactivity of 23S rRNA residue G2505 (ratio to complex C) [9, 11]: 0.78 ± 0.11 ^*
Relative reactivity of 23S rRNA residue U790 (ratio to complex C) [9, 11]: 0.85 ± 0.08 ^*^, **
Relative reactivity of 23S rRNA residue U2609 (ratio to complex C) [9, 11]: 0.72 ± 0.04 ^*^, **
Relative reactivity of 23S rRNA residue A752 (ratio to complex C) [9, 12]: 0.87 ± 0.07 ^*
Relative reactivity of 23S rRNA residue A789 (ratio to complex C) [9, 12]: 0.93 ± 0.08
Relative reactivity of 23S rRNA residue A2058 (ratio to complex C) [9, 12]: 0.38 ± 0.02 ^*^, **
Relative reactivity of 23S rRNA residue A2059 (ratio to complex C) [9, 12]: 0.57 ± 0.03 ^*^, **
Relative reactivity of 23S rRNA residue A2062 (ratio to complex C) [9, 12]: 1.15 ± 0.14
Relative reactivity of 23S rRNA residue C2611 (ratio to complex C) [9, 12]: 0.97 ± 0.05
Relative reactivity of 23S rRNA residue G2505 (ratio to complex C) [9, 12]: 0.85 ± 0.06 ^*
Relative reactivity of 23S rRNA residue U790 (ratio to complex C) [9, 12]: 0.93 ± 0.08**
Relative reactivity of 23S rRNA residue U2609 (ratio to complex C) [9, 12]: 0.90 ± 0.08
Relative reactivity of 23S rRNA residue A752 (ratio to complex C) [9, 13]: 0.65 ± 0.05
Relative reactivity of 23S rRNA residue A789 (ratio to complex C) [9, 13]: 0.78 ± 0.07
Relative reactivity of 23S rRNA residue A2058 (ratio to complex C) [9, 13]: 0.20 ± 0.02
Relative reactivity of 23S rRNA residue A2059 (ratio to complex C) [9, 13]: 0.38 ± 0.03
Relative reactivity of 23S rRNA residue A2062 (ratio to complex C) [9, 13]: 1.33 ± 0.18
Relative reactivity of 23S rRNA residue C2611 (ratio to complex C) [9, 13]: 0.60 ± 0.09
Relative reactivity of 23S rRNA residue G2505 (ratio to complex C) [9, 13]: 0.65 ± 0.09
Relative reactivity of 23S rRNA residue U790 (ratio to complex C) [9, 13]: 0.60 ± 0.07
Relative reactivity of 23S rRNA residue U2609 (ratio to complex C) [9, 13]: 0.95 ± 0.07
Relative reactivity of 23S rRNA residue A752 (ratio to complex C) [9, 14]: 0.75 ± 0.05
Relative reactivity of 23S rRNA residue A789 (ratio to complex C) [9, 14]: 0.82 ± 0.08
Relative reactivity of 23S rRNA residue A2058 (ratio to complex C) [9, 14]: 0.30 ± 0.01
Relative reactivity of 23S rRNA residue A2059 (ratio to complex C) [9, 14]: 0.45 ± 0.05
Relative reactivity of 23S rRNA residue A2062 (ratio to complex C) [9, 14]: 1.20 ± 0.14
Relative reactivity of 23S rRNA residue C2611 (ratio to complex C) [9, 14]: 0.98 ± 0.05
Relative reactivity of 23S rRNA residue G2505 (ratio to complex C) [9, 14]: 0.72 ± 0.07
Relative reactivity of 23S rRNA residue U790 (ratio to complex C) [9, 14]: 0.70 ± 0.07
Relative reactivity of 23S rRNA residue U2609 (ratio to complex C) [9, 14]: 0.97 ± 0.07

CC[C@H]1OC(=O)C[C@@H](O)[C@H](C)[C@@H](O[C@@H]2O[C@H](C)[C@@H](O[C@H]3C[C@@](C)(O)[C@@H](O)[C@H](C)O3)[C@H](N(C)C)[C@H]2O)[C@@H](CC=O)C[C@@H](C)C(=O)/C=C/C(C)=C/[C@@H]1CO[C@@H]1O[C@H](C)[C@@H](O)[C@@H](OC)[C@H]1OC [tylosin]
Inhibition of AcPhe-puromycin synthesis [10]: inhibits
